From publication PMC6117112 (ACS chemical biology, 2018)
Like-named read-outs stand apart in the source and are kept apart here.

Experiments:
[1] = MTT cytotoxicity assay in A549 cells, in the dark; format: cell-based; details: human
[2] = format: cell-based; details: human, A549 cells
[3] = MTT cytotoxicity assay in HUVECs, in the dark; format: cell-based, human; details: human, HUVECs (human umbilical vein endothelial cells)
A549 cells = experiment: Mitochondrial bioenergetics; format: cell-based, human
Procedure, shortened: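 Seeded 20,000 cells/well 24 h before, then 4 h with vehicle (0.4% DMSO) or test compound (0.1, 1.0, 10 μM). One plate blue-LED illuminated 1 h at 37 °C, the other kept dark. XF base medium with 1 mM pyruvate, 2 mM glutamine, 25 mM glucose, pH 7.4; 30 min at 37 °C, no CO2. OCR over 80 min after oligomycin, FCCP, then rotenone/antimycin A (each 1.0 μM). Three experiments × 8 replicates; mean ±SEM; one-way ANOVA, Tukey.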

[4] = format: cell-based; details: human, HUVECs (human umbilical vein endothelial cells)
HUVECs = experiment: MTT cytotoxicity assay in HUVECs, in the dark; format: cell-based, human; details: HUVECs, non-illuminated
mitochondria = details: cited from earlier work
[5] = 10 μM, after 1 h of illumination to induce CO release

Row | IC50 [4] [µM] | SMILES | IC50 [1] [µM] | IC50 [3] [µM] | other results
1 | 3.78 ± 1.5 | O=C(NCC[P+](c1ccccc1)(c1ccccc1)c1ccccc1)c1ccc(-c2oc3cc4ccccc4cc3c(=O)c2O)cc1.[Br-] [Compound 2, (2-(4-(3-hydroxy-4-oxo-4H-benzo[g]chromen-2-yl)benzamido)ethyl)triphenylphosphonium bromide] | 14.1 ± 2.7 | 1.51 ± 1.4 | IC50 [2]: 4.6 ± 3.6 µM; ATP production (OCR) (A549 cells; [5]): decreased; basal respiration (OCR) (A549 cells; [5]): decreased; maximal respiration (OCR) (A549 cells; [5]): decreased; reserve capacity (OCR) (A549 cells; [5]): decreased; concentration needed to produce significant changes in bioenergetics parameters (A549 cells; light-triggered CO release): 10 µM
2 | – | O=C(NCCCCCCCC[P+](c1ccccc1)(c1ccccc1)c1ccccc1)c1ccc(-c2oc3cc4ccccc4cc3c(=O)c2O)cc1 [Compound 3, (8-(4-(3-hydroxy-4-oxo-4H-benzo[g]chromen-2-yl)benzamido)octyl)triphenylphosphonium bromide] | 8.48 ± 4 | 8.4 ± 3.6 | –
3 | > 100 | O=C(NCC[P+](c1ccccc1)(c1ccccc1)c1ccccc1)c1ccc(C(=O)Oc2cc3ccccc3cc2C(=O)O)cc1.[Br-] [Compound 4, (2-(4-(((3-carboxynaphthalen-2-yl)oxy)carbonyl)benzamido)ethyl)triphenylphosphonium bromide] | > 100 | – | cytotoxicity (MTT), result in words (HUVECs): no cytotoxicity
4 | – | O=C(NCCCCCCCC[P+](c1ccccc1)(c1ccccc1)c1ccccc1)c1ccc(C(=O)Oc2cc3ccccc3cc2C(=O)O)cc1 [Compound 5, (8-(4-(((3-carboxynaphthalen-2-yl)oxy)carbonyl)benzamido)octyl)triphenylphosphonium bromide] | 69.1 ± 11 | 90 ± 7.5 | –
5 | > 100 | O=C(O)CC[P+](c1ccccc1)(c1ccccc1)c1ccccc1.[Br-] [TPPBr, 2-carboxyethyl-triphenylphosphonium bromide, reference compound] | > 100 | > 100 | changes in the mitochondrial bioenergetics profile (A549 cells; 0.1–10 μM, illuminated or non-illuminated cells): no significant changes
6 | – | O=c1cc(-c2ccccc2)oc2cc(O)c(O)c(O)c12 [baicalein] | – | – | effect on mitochondrial bioenergetics (mitochondria): decreases ATP-production via uncoupling of mitochondrial membranes
7 | – | O=c1c(O)c(-c2ccc(O)c(O)c2)oc2cc(O)cc(O)c12 [quercetin] | – | – | effect on mitochondrial bioenergetics (mitochondria): increases basal respiration, maximal respiration, ATP-linked respiration and the reserve capacity of mitochondria
